Active and inactive are the calls of the source. Numbered stars: 1 amine (or outer) side, 2 acyl side, 3 side chain; on linkers, the order of the positions; unused ones are H or OH. Square brackets hold non-standard residues; d marks the D form. Peptide text beside a SMILES is read from it. * marks the point of attachment. Hexanoyl(6-NMe3+) = C[N+](C)(C)CCCCCC(=O)*; Pentanoyl(5-guanidino) = NC(N)=NCCCCC(=O)*; Ava(2S-Me) = C[C@@H](CCCN[*:1])C(=O)[*:2]; X30 = C[C@@H](CCCCC[N+](C)(C)C)C(=O)*; X21 = CC/N=C(\NCC)NCCC[C@H](C)C(=O)*; X27 = C[C@@H](CCCN1CCN(C)C1=N)C(=O)*; X28 = C/N=C(\NC)NCCC[C@H](C)C(=O)*; X17 = C[C@@H](CCCN1CCNC1=N)C(=O)*; X25 = C[C@@H](CCCNC1=NCCN1)C(=O)*; X23 = CCNC(=N)NCCC[C@H](C)C(=O)*; X14 = CNC(=N)NCCC[C@H](C)C(=O)*; X13 = CC/N=C(\NCC)NCCCCC(=O)*; X32 = C[N+](C)(C)CCCCCCC(=O)*; Tle = CC(C)(C)[C@H](N)C(=O)O; X12 = CNCCCCC[C@H](C)C(=O)*; X22 = C[N+](C)(C)CCCCC(=O)*; X15 = O=C(CCCCNC1=NCCCN1)*; X24 = C[C@@H](CCCCN)C(=O)*; X26 = CNCCCC[C@H](C)C(=O)*; X18 = N=C1NCCN1CCCCC(=O)*; X31 = CCNC(=N)NCCCCC(=O)*; X20 = CNC(=N)NCCCCC(=O)*; X16 = CN(C)CCCCCCC(=O)*; X19 = CN(C)CCCCC(=O)*; X29 = CNCCCCCC(=O)*
Legend:
Rattus norvegicus [1] = assay: Analgesic activity in Sprague-Dawley rat assessed as tiem at which maximal effect was maintained at 5 mg/kg, ip by hot plate assay; format: functional, organism-based; set-up: dose 5 mg/kg
In short: (§1)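 Male Sprague-Dawley rats (240–280 g), 10 mg/kg i.p. (morphine 5 mg/kg, saline controls). Hotplate held at 53.0±0.2°C; latency to hind-paw lift, nibble or shake at serial time points, 30 s cut-off. %MPE from pre- and post-drug latencies; endpoints are maximal %MPE, duration at 100% MPE and area under the response curve. n ≥ 6.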

Rattus norvegicus [2] = assay: Analgesic activity in Sprague-Dawley rat assessed as maximal possible effect paw at 10 mg/kg, ip by hot plate assay; format: functional; conditions: route intraperitoneal; in short: as §1
Rattus norvegicus [3] = assay: Analgesic activity in ip dosed Sprague-Dawley rat assessed as paw withdrawal latency by hot plate assay; format: functional; in short: as §1

Row | Compound | Activity (Rattus norvegicus [1]) | MPE (Rattus norvegicus [2]) [%] | Duration at 100% MPE (Rattus norvegicus [3]) [min]
1 | CN1CC[C@]23c4c5ccc(O)c4O[C@H]2[C@@H](O)C=C[C@H]3[C@H]1C5 | Active | – | –
2 | CNCCCCC[C@H](C)C(=O)N[C@@H](CCCNC(=N)N)C(=O)N1CCC[C@H]1C(=O)N[C@@H](Cc1ccc(O)cc1)C(=O)N[C@H](C(=O)N[C@@H](CC(C)C)C(=O)O)C(C)(C)C (X12-RPY[Tle]L-OH) | – | 100 | 75
3 | CC/N=C(\NCC)NCCCCC(=O)N[C@@H](CCCNC(=N)N)C(=O)N1CCC[C@H]1C(=O)N[C@@H](Cc1ccc(O)cc1)C(=O)N[C@H](C(=O)N[C@@H](CC(C)C)C(=O)O)C(C)(C)C (X13-RPY[Tle]L-OH) | – | 95.68 | 15
4 | CNC(=N)NCCC[C@H](C)C(=O)N[C@@H](CCCNC(=N)N)C(=O)N1CCC[C@H]1C(=O)N[C@@H](Cc1ccc(O)cc1)C(=O)N[C@H](C(=O)N[C@@H](CC(C)C)C(=O)O)C(C)(C)C (X14-RPY[Tle]L-OH) | – | 100 | 75
5 | CC(C)C[C@H](NC(=O)[C@@H](NC(=O)[C@H](Cc1ccc(O)cc1)NC(=O)[C@@H]1CCCN1C(=O)[C@H](CCCNC(=N)N)NC(=O)CCCCNC1=NCCCN1)C(C)(C)C)C(=O)O (X15-RPY[Tle]L-OH) | – | 79.62 | 0
6 | CC(C)C[C@H](NC(=O)[C@@H](NC(=O)[C@H](Cc1ccc(O)cc1)NC(=O)[C@@H]1CCCN1C(=O)[C@H](CCCNC(=N)N)NC(=O)CCCCCCN(C)C)C(C)(C)C)C(=O)O (X16-RPY[Tle]L-OH) | – | 29 | 0
7 | CC(C)C[C@H](NC(=O)[C@@H](NC(=O)[C@H](Cc1ccc(O)cc1)NC(=O)[C@@H]1CCCN1C(=O)[C@H](CCCNC(=N)N)NC(=O)[C@@H](C)CCCN1CCNC1=N)C(C)(C)C)C(=O)O (X17-RPY[Tle]L-OH) | – | 55 | 0
8 | CC(C)C[C@H](NC(=O)[C@@H](NC(=O)[C@H](Cc1ccc(O)cc1)NC(=O)[C@@H]1CCCN1C(=O)[C@H](CCCNC(=N)N)NC(=O)CCCCN1CCNC1=N)C(C)(C)C)C(=O)O (X18-RPY[Tle]L-OH) | – | 82.8 | 0
9 | CC(C)C[C@H](NC(=O)[C@@H](NC(=O)[C@H](Cc1ccc(O)cc1)NC(=O)[C@@H]1CCCN1C(=O)[C@H](CCCNC(=N)N)NC(=O)CCCCN(C)C)C(C)(C)C)C(=O)O (X19-RPY[Tle]L-OH) | – | 100 | 90
10 | CNC(=N)NCCCCC(=O)N[C@@H](CCCNC(=N)N)C(=O)N1CCC[C@H]1C(=O)N[C@@H](Cc1ccc(O)cc1)C(=O)N[C@H](C(=O)N[C@@H](CC(C)C)C(=O)O)C(C)(C)C (X20-RPY[Tle]L-OH) | – | 100 | 75
11 | CC/N=C(\NCC)NCCC[C@H](C)C(=O)N[C@@H](CCCNC(=N)N)C(=O)N1CCC[C@H]1C(=O)N[C@@H](Cc1ccc(O)cc1)C(=O)N[C@H](C(=O)N[C@@H](CC(C)C)C(=O)O)C(C)(C)C (X21-RPY[Tle]L-OH) | – | 10 | 0
12 | CC(C)C[C@H](NC(=O)[C@@H](NC(=O)[C@H](Cc1ccc(O)cc1)NC(=O)[C@@H]1CCCN1C(=O)[C@H](CCCNC(=N)N)NC(=O)CCCC[N+](C)(C)C)C(C)(C)C)C(=O)O.[Cl-] (X22-RPY[Tle]L-OH) | – | 100 | 60
13 | CCNC(=N)NCCC[C@H](C)C(=O)N[C@@H](CCCNC(=N)N)C(=O)N1CCC[C@H]1C(=O)N[C@@H](Cc1ccc(O)cc1)C(=O)N[C@H](C(=O)N[C@@H](CC(C)C)C(=O)O)C(C)(C)C (X23-RPY[Tle]L-OH) | – | 74.48 | 0
14 | CC(C)C[C@H](NC(=O)[C@@H](NC(=O)[C@H](Cc1ccc(O)cc1)NC(=O)[C@@H]1CCCN1C(=O)[C@H](CCCNC(=N)N)NC(=O)[C@@H](C)CCCCN)C(C)(C)C)C(=O)O (X24-RPY[Tle]L-OH) | – | 86 | 0
15 | CC(C)C[C@H](NC(=O)[C@@H](NC(=O)[C@H](Cc1ccc(O)cc1)NC(=O)[C@@H]1CCCN1C(=O)[C@H](CCCNC(=N)N)NC(=O)[C@@H](C)CCCNC1=NCCN1)C(C)(C)C)C(=O)O (X25-RPY[Tle]L-OH) | – | 79.31 | 0
16 | CNCCCC[C@H](C)C(=O)N[C@@H](CCCNC(=N)N)C(=O)N1CCC[C@H]1C(=O)N[C@@H](Cc1ccc(O)cc1)C(=O)N[C@H](C(=O)N[C@@H](CC(C)C)C(=O)O)C(C)(C)C (X26-RPY[Tle]L-OH) | – | 55.8 | 0
17 | CC(C)C[C@H](NC(=O)[C@@H](NC(=O)[C@H](Cc1ccc(O)cc1)NC(=O)[C@@H]1CCCN1C(=O)[C@H](CCCNC(=N)N)NC(=O)[C@@H](C)CCCN1CCN(C)C1=N)C(C)(C)C)C(=O)O (X27-RPY[Tle]L-OH) | – | 76.07 | 0
18 | C/N=C(\NC)NCCC[C@H](C)C(=O)N[C@@H](CCCNC(=N)N)C(=O)N1CCC[C@H]1C(=O)N[C@@H](Cc1ccc(O)cc1)C(=O)N[C@H](C(=O)N[C@@H](CC(C)C)C(=O)O)C(C)(C)C (X28-RPY[Tle]L-OH) | – | 63.3 | 0
19 | CNCCCCCC(=O)N[C@@H](CCCNC(=N)N)C(=O)N1CCC[C@H]1C(=O)N[C@@H](Cc1ccc(O)cc1)C(=O)N[C@H](C(=O)N[C@@H](CC(C)C)C(=O)O)C(C)(C)C (X29-RPY[Tle]L-OH) | – | 100 | 30
20 | CC(C)C[C@H](NC(=O)[C@@H](NC(=O)[C@H](Cc1ccc(O)cc1)NC(=O)[C@@H]1CCCN1C(=O)[C@H](CCCNC(=N)N)NC(=O)[C@@H](C)CCCCC[N+](C)(C)C)C(C)(C)C)C(=O)O.[Cl-] (X30-RPY[Tle]L-OH) | – | 19.9 | 0
21 | CCNC(=N)NCCCCC(=O)N[C@@H](CCCNC(=N)N)C(=O)N1CCC[C@H]1C(=O)N[C@@H](Cc1ccc(O)cc1)C(=O)N[C@H](C(=O)N[C@@H](CC(C)C)C(=O)O)C(C)(C)C (X31-RPY[Tle]L-OH) | – | 37.36 | 0
22 | CC(C)C[C@H](NC(=O)[C@@H](NC(=O)[C@H](Cc1ccc(O)cc1)NC(=O)[C@@H]1CCCN1C(=O)[C@H](CCCNC(=N)N)NC(=O)CCCCCC[N+](C)(C)C)C(C)(C)C)C(=O)O.[Cl-] (X32-RPY[Tle]L-OH) | – | 55.7 | 0
23 | CC(C)C[C@H](NC(=O)[C@@H](NC(=O)[C@H](Cc1ccc(O)cc1)NC(=O)[C@@H]1CCCN1C(=O)[C@H](CCCNC(=N)N)NC(=O)[C@@H](C)CCCN)C(C)(C)C)C(=O)O ({Ava(2S-Me)}-RPY[Tle]L-OH) | – | 89.4 | 0
24 | CC(C)C[C@H](NC(=O)[C@@H](NC(=O)[C@H](Cc1ccc(O)cc1)NC(=O)[C@@H]1CCCN1C(=O)[C@H](CCCNC(=N)N)NC(=O)CCCCC[N+](C)(C)C)C(C)(C)C)C(=O)O.[Cl-] ({Hexanoyl(6-NMe3+)}-RPY[Tle]L-OH) | – | 84 | 0
25 | CC(C)C[C@H](NC(=O)[C@@H](NC(=O)[C@H](Cc1ccc(O)cc1)NC(=O)[C@@H]1CCCN1C(=O)[C@H](CCCNC(=N)N)NC(=O)CCCCNC(=N)N)C(C)(C)C)C(=O)O ({Pentanoyl(5-guanidino)}-RPY[Tle]L-OH) | – | 50.86 | 0

— ChEMBL document CHEMBL1177699, “Identification and functional characterization of a stable, centrally active derivative of the neurotensin (8-13) fragment as a potential first-in-class analgesic” (J Med Chem, 2010)
